Measurements published in ChEMBL document CHEMBL1131227, “Hydroxyphthalocyanines as potential photodynamic agents for cancer therapy” (1998).
The source made the active and inactive calls. The rule behind the calls is not given here.

Tests used:
[1] = tested on: EMT6; experiment: Light dose required to kill 90% of cells(EMT-6 mammary tumor cell line) after 24 hr incubation with 1 uM concentration; format: functional, Mus musculus
How it was run: (§1)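 EMT-6 cells were seeded at 15 × 10³ per well and incubated 1 or 24 h at 37 °C with 1 μM dye from Cremophor emulsion in Waymouth 1% FBS. They were rinsed, refed with 15% FBS, and given red light (10 mW cm⁻²) over 0.1–20 J cm⁻². After overnight incubation, viability was read by MTT (595 nm). LD₉₀ was extrapolated from survival curves, with eightfold replicates per light dose and at least three experiments.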

[2] = tested on: EMT6; experiment: Light dose required to kill 90% of cells(EMT-6 mammary tumor cell line) after 1 hr incubation with 1 uM concentration; format: functional, Mus musculus; how it was run: as §1
[3] = tested on: Mus musculus; experiment: % EMT-6 tumor regression response induced in BALB/c mice after ZnPc and Photofrin-mediated photodynamic therapy (PDT) at a concentration of 2 umol/kg; format: functional
How it was run: (§2)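 In male BALB/c mice (18–22 g), intradermal EMT-6 tumors on each hind thigh were grown 6–8 days to 3–5-mm diameter. Mice then received 1 or 2 μmol kg⁻¹ dye i.v. in Cremophor emulsion, with red-light exposure 24 h later. Scored as percent of animals showing complete tumor regression 3 weeks after PDT.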

[4] = tested on: EMT6; experiment: Drug dose required to kill 90% of cells(EMT-6 mammary tumor cell line) after 24 hr incubation with a fixed fluence of 2.4 J cm-2.; format: functional, Mus musculus
How it was run: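 EMT-6 mouse mammary tumour cells were grown in Waymouth's medium with 15% FBS. They were seeded at 15 × 10³ per well overnight, then given dye (Cremophor emulsion diluted in Waymouth 1% FBS) for 1 or 24 h at 37 °C. Cells were rinsed and refed, then exposed to red light (λ > 590 nm, 10 mW cm⁻²) to 2.4 J cm⁻². MTT was read at 595 nm the next day. Dye-free cells set 100% survival.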

[5] = tested on: Mus musculus; experiment: % EMT-6 tumor necrosis response induced in BALB/c mice after ZnPc and Photofrin-mediated photodynamic therapy (PDT) at a concentration of 1 uM/kg; format: functional
[6] = tested on: Mus musculus; experiment: % EMT-6 tumor regression response induced in BALB/c mice after ZnPc and Photofrin-mediated photodynamic therapy (PDT) at a concentration of 1 uM/kg; format: functional; how it was run: as §2
[7] = tested on: Mus musculus; experiment: % EMT-6 tumor edema response induced in BALB/c mice after ZnPc and Photofrin-mediated photodynamic therapy (PDT) at a concentration of 1 umol/kg; Light; format: functional, organism-based; details: tested as the Zn salt or complex
How it was run: (§3)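 Male BALB/c mice (18–22 g), shaved and depilated, bore EMT-6 tumors from intradermal injection of 2 × 10⁵ cells into each hind thigh. At 6–8 days (tumors 3–5-mm diameter, 2–3-mm thick), dye was given i.v. as a Cremophor emulsion (0.2 mL/20 g) at 1 or 2 μmol kg⁻¹. Red light followed 24 h later. Edema was scored 24 h after PDT as light (+), medium (++), important (+++) or extensive (++++).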

[8] = tested on: Mus musculus; experiment: % EMT-6 tumor necrosis response induced in BALB/c mice after ZnPc and Photofrin-mediated photodynamic therapy (PDT) at a concentration of 10 uM/kg; format: functional, organism-based; details: tested as the Zn salt or complex
[9] = tested on: Mus musculus; experiment: % EMT-6 tumor edema response induced in BALB/c mice after ZnPc and Photofrin-mediated photodynamic therapy (PDT) at a concentration of 10 uM/kg; format: functional, organism-based; details: tested as the Zn salt or complex
[10] = tested on: Mus musculus; experiment: % EMT-6 tumor regression response induced in BALB/c mice after ZnPc and Photofrin-mediated photodynamic therapy (PDT) at a concentration of 10 uM/kg; format: functional
[11] = tested on: V-79 (Cricetulus griseus); experiment: Drug dose required to kill 90% of cells after 1 hr incubation with a fixed fluence of 2.4 J cm-2. (assay with Chinese hamster V-79 fibroblasts)
[12] = tested on: Mus musculus; experiment: % EMT-6 tumor edema response induced in BALB/c mice after ZnPc and Photofrin-mediated photodynamic therapy (PDT) at a concentration of 1 umol/kg; Important; format: functional, organism-based; details: tested as the Zn salt or complex; how it was run: as §3
[13] = tested on: Mus musculus; experiment: % EMT-6 tumor edema response induced in BALB/c mice after ZnPc and Photofrin-mediated photodynamic therapy (PDT) at a concentration of 2 umol/kg; Important; format: functional, organism-based; details: tested as the Zn salt or complex; how it was run: as §3
[14] = tested on: Mus musculus; experiment: % EMT-6 tumor edema response induced in BALB/c mice after ZnPc and Photofrin-mediated photodynamic therapy (PDT) at a concentration of 1 umol/kg; Extensive; format: functional, organism-based; details: tested as the Zn salt or complex; how it was run: as §3
[15] = tested on: Mus musculus; experiment: % EMT-6 tumor edema response induced in BALB/c mice after ZnPc and Photofrin-mediated photodynamic therapy (PDT) at a concentration of 2 umol/kg; Extensive; format: functional, organism-based; details: tested as the Zn salt or complex; how it was run: as §3
[16] = tested on: EMT6; details: Mus musculus
[17] = organism: Mus musculus; details: BALB/c, 2 umol/kg
[18] = Mus musculus, tested as the Zn salt or complex

`Oc1ccc2c(c1)-c1nc-2nc2[n-]c(nc3nc(nc4[n-]c(n1)c1ccccc41)-c1ccccc1-3)c1ccc(O)cc21.[Zn+2]` was tested, and the LD90 [1] was 0.4 J cm**-2, the LD90 [2] was 7.5 J cm**-2 and the Tumor response [3] was 75%. For the same compound, the LC90 [4] was 0.58 µM, the Tumor response [5] was 0% and the Tumor response [6] was 0%. The Tumor response [7] was “Light”.
`Oc1ccc2c(c1)-c1nc-2nc2[n-]c(nc3nc(nc4[n-]c(n1)c1ccc(O)cc41)-c1ccc(O)cc1-3)c1ccc(O)cc21.[Zn+2]` was tested, and the LD90 [1, 18] was “inactive”, the LD90 [2, 18] was “inactive” and the Tumor response [8] was “inactive”. For the same compound, the Activity [9] was “inactive”, the Tumor response [10] was 0% and the LC90 [4, 18] was “inactive”. It also gave an LC90 [11] greater than 100 µM.
Work on `Oc1cc2c(cc1O)-c1nc-2nc2[n-]c(nc3nc(nc4[n-]c(n1)c1ccccc41)-c1ccccc1-3)c1ccccc21.[Zn+2]` yielded an LD90 [1] of 0.25 J cm**-2, an LD90 [2] of 2.4 J cm**-2 and a Tumor response [3] of 0%. The Tumor response [12] was “Important”, the Tumor response [13] was “Important” and the LC90 [4] was 0.3 µM. The Tumor response [5] was 62% and the Tumor response [6] was 25%.
In the case of `Oc1ccc2c(c1)-c1nc-2nc2[n-]c(nc3nc(nc4[n-]c(n1)c1ccccc41)-c1ccccc1-3)c1ccccc21.[Zn+2]`, the LD90 [1] is reported as 0.15 J cm**-2, the LD90 [2] is reported as 0.4 J cm**-2 and the Tumor response [3] is reported as 25%. The LC90 [4] was 0.12 µM, the Tumor response [5] was 100% and the Tumor response [6] was 12%. The Tumor response [14] was “Extensive” and the Tumor response [15] was “Extensive”.
`Oc1ccc2c(c1)-c1nc-2nc2[n-]c(nc3nc(nc4[n-]c(n1)c1ccccc41)-c1ccc(O)cc1-3)c1ccc(O)cc21.[Zn+2]` was tested, and the LD90 [1] was 0.48 J cm**-2, the LD90 [2] was 19 J cm**-2 and the LC90 [4] was 0.8 µM.
`[Zn+2].c1ccc2c(c1)-c1nc-2nc2[n-]c(nc3nc(nc4[n-]c(n1)c1ccccc41)-c1ccccc1-3)c1ccccc21` [(PHTHALOCYANINATO)ZINC(II)] was tested, and the LD90 [1, 18] was “inactive”, the LD90 [2] was 0.14 J cm**-2 and the Tumor response [3] was 100%. For the same compound, the LC90 [16] was “inactive”, the LC90 [4, 18] was “inactive” and the Tumor response [17] was “inactive”.
